Test results: the RNAGym collection of RNA variant scans (doi:10.1126/science.aae0568)
Fewer inactive variants are shown than the library holds.

B1: tRNA (parent)
chain: GUUCCGUUGGCGUAAUGGUAACGCGUCUCCCUCCUAAGGAGAAGACUGCGGGUUCGAGUCCCGUACGGAACG

Variants of: B1
Assay: yeast fitness relative to wild type (ratio to wild type); higher = fitter; tRNA-Arg(CCU), competitive growth, 37 C, YPD
Outline: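 The tRNA-Arg(CCU) gene variants were made by chemical synthesis with a 3% per-site mutation rate at 69 sites and inserted at the native genomic locus of Saccharomyces cerevisiae. After pooling, the strains were competed in YPD at 37°C for 24 hours in six parallel replicates. Gene amplicons from the start population and each end population were read by 100-nucleotide paired-end sequencing, and Darwinian fitness relative to wild type was taken from genotype frequency changes. Genotypes needed ≥ 100 starting reads, and estimates < 0.5 were set to 0.5.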

Variant	yeast fitness
U35C U53A	0.56
A37G C55U G63A	≤ 0.5
A36G G67C	0.759
A37C A40G G52C U59C A65U	≤ 0.5
A36G A43U U47G U53G	≤ 0.5
A36G A57G	0.985
A37C A42G	0.777
A36U G52C	0.53
A36G U47C	0.989
A36C A40U C46A G68C	0.584
A36G A37C A43G	0.63
A36G G38C G63A	≤ 0.5
A36U G38A	0.617
A36U C46G A69U	0.538
A37C A42G G44A G67A	≤ 0.5
A36G G56A A70G	0.595
A36U U64A	0.535
A37C A57C	0.543
A37C A57G	0.665
A37G C49G C55U G56C G68A	≤ 0.5
A36G G68C	0.779
A36C C49U G67C	0.532
A37G C49U	0.819
A36U U47G A70G	≤ 0.5

Variant	yeast fitness
A36G U54A	0.691
U35C G63A	0.614
A36G A45C C55G G58C	0.689
A36C G44U	≤ 0.5
A36G U59C C61A C62U	≤ 0.5
A37C C46G C62U A69U	0.673
A37G G44A A65C	0.561
A37G C49A G56A	0.607
U35C G50C U54A	≤ 0.5
A36C G52A	≤ 0.5
A37C A43C A65C	0.612
U35G A37G C49U	≤ 0.5
A37C C66A	0.659
A37C U47G	0.573
A37C G63C A69C	≤ 0.5
U35C C66U	0.781
U35C C66G	0.657
A37C A43C A70U	0.622
A36C U59C	0.562
U35G A45U	0.589
A36C G56C A57C	0.593
A37C C55G A69C	≤ 0.5
A36U A57C C62U	0.627
A36U C55A	≤ 0.5

Variant	yeast fitness
A36U A45U C46A C66U A69U	≤ 0.5
A37C C55A A65C	0.603
A36C A40C	0.572
A37G G39A	0.638
U35G A40C C62G C66G	0.539
A37C C62A	0.874
A36C A42G C61A	≤ 0.5
U35G A65U	0.606
A37G G44A U64G	≤ 0.5
U35G G63A	0.7
A36U G58C A65U	≤ 0.5
A37C U47C G51A G67A	≤ 0.5
A36C G50A	0.608
A37C C60U G67A	0.522
A36G G39C C49U U54G	0.58
A36G C60A	0.575
A36G U47A G67C	≤ 0.5
A36G A45C A57C U64A G68A	≤ 0.5
A37C C61G	0.584
A37C C61U	0.681
A36G G52A C66A A69U	≤ 0.5
A36C A69U	0.63
A37C A43U G52A C62A C66A	≤ 0.5
U35C G39A	0.886

Variant	yeast fitness
A37C C49G A70C	≤ 0.5
A37C A43U A69U	0.738
A36G C66U A69U	0.76
A36U A42C C61G	≤ 0.5
U35G C55U	0.664
U35G U64C A69C	≤ 0.5
A37C A57U U59C	≤ 0.5
A36C G38C	0.524
A37C G68C	0.764
A36U A40U A45G G58C	0.565
A36G C55U G68C	0.594
A36G U54A C60G	≤ 0.5
A37C C46U U53C	≤ 0.5
A36C C55U C66A	≤ 0.5
A37G C55A G67A	≤ 0.5
A36G C60G A70G	≤ 0.5
A36G A69G	0.932
A36G A45U A70U	0.708
A36C A45C G48A	≤ 0.5
U35G G67A	0.616
A36C A43U	0.575
U35C G39A U53A	0.567
A36U A40U	0.591
A36U A40C	0.54

Variant	yeast fitness
U35G U53G	0.592
U35G C61U	0.792
A37G G41A G50A	≤ 0.5
U35C G50A C55U	≤ 0.5
A37C G52A U53A	0.566
U35G C49A	0.595
A37C A57U A65U	0.637
U35C U59A A70C	≤ 0.5
A37C G39C	0.534
U35C G52A	0.658
A36C C60U C62U A65C	≤ 0.5
A36G G48A C49U	0.606
A37G G39A C46G U53C C62U A69C	≤ 0.5
A36U A43U	0.638
A37C A42C C66A	0.547
A36U G41C	0.686
U35G G51A	0.634
A36C U53A	0.643
A36U G58C C60U	≤ 0.5
A37C C46G	0.947
A36U C61G A65C	≤ 0.5
U35G A57C A70C	≤ 0.5
A37G G44A C66U	0.731
U35G G52A	≤ 0.5

Variant	yeast fitness
U35C G44C	0.88
A37C C55G	0.607
A37G A69C	0.97
A36C G38A G58A	0.562
A36C G50C U53C	≤ 0.5
U35C G51U	0.527
A36G C49U U64C G68C	≤ 0.5
A36G G58A C60U	≤ 0.5
A37C A45U G68C	≤ 0.5
A36C G38C G50C G51A G63C	0.642
A37C A69C	0.865
A37C A69U	1.03
A36C A37G G56A	≤ 0.5
A37C C46G C62U	0.872
A36U C49U G58C C66U	≤ 0.5
A37C C49G A57C	≤ 0.5
A36C U64A	0.932
A36C U64C	0.824
A37G C55G U64C	0.633
U35G U59A	0.646
A36U A37U	0.587
A36U A45C C49G	0.704
U35C G52C G67C	0.533
A37C A65G	0.94

Variant	yeast fitness
A36G A42U U53C G58C	0.569
A36U G68A	0.642
A36U G68C	0.698
A37C A42C C46A A70C	≤ 0.5
U35G A43G	0.725
A36C A42U A43G G63C	0.509
A36U A43C G44C G48C	≤ 0.5
A36U C49G G50C	≤ 0.5
A36G C61G	0.659
A37C C46G C49G	0.568
U35G A70C	0.711
A36U A65U G67A A70G	≤ 0.5
A36G G48A G51C	≤ 0.5
A37C U64A	0.729
A36U C62U A65U	0.519
A36C A37U G50C C66U	0.56
A36U A40U C60A	0.713
A36U U59C	0.663
A37C C46G C60A C66U	≤ 0.5
A36U C61U	0.693
A36G A43C	0.819
A37G A42U C62A A65C	≤ 0.5
A37C A45U C61U	0.545
